Compounds with a hit are over-represented: about 2.6% of the library has one in this group of screens.
ABHD5 PLIN5 PPI = inhibitors of human ABHD5-perilipin-5 interaction | inhibition, % at 4 µM | Split G. princeps luciferase complementation, luminescence, 4 h | Q00G26+Q8WTS1 | actives 0.78% (n = 360,000);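 active = inhibition above the mean inhibition across every tested compound plus 3 SD, cut at about 22% in these data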
Target sequence (Q00G26 whole entry, looked up): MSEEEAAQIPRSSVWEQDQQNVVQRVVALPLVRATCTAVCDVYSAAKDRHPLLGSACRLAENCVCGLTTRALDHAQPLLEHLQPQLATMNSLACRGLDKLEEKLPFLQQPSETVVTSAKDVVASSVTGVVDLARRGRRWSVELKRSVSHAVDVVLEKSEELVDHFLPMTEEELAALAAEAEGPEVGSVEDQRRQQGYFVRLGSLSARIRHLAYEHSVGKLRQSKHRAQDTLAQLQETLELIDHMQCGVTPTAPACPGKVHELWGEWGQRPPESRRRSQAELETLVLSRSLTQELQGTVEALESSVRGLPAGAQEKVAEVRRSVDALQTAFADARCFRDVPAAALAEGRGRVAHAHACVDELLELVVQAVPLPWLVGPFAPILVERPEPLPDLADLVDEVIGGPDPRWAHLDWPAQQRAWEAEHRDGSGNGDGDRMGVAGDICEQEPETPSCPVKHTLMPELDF
Target sequence (Q8WTS1 whole entry, looked up): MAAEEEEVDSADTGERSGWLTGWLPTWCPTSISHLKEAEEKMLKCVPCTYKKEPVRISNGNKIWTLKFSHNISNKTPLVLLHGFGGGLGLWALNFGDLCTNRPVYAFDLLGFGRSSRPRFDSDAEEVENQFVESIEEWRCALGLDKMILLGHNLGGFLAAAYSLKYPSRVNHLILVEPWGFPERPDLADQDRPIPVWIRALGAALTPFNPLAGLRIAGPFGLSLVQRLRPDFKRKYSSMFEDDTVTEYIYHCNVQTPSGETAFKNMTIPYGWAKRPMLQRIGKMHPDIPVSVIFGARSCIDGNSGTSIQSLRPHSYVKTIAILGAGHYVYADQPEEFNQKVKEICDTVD
NadD block = blocks S. aureus nicotinate mononucleotide adenylyltransferase; purified NadD enzyme, colorimetric absorbance read-out; inhibition, % at 20 µM; actives 0.78% (n = 360,000); AID 602399; in the data active = inhibition above about 26%
rCAG RNA binder = molecules binding r(CAG) RNA repeats; r(CAG) RNA repeat, TO-PRO-1 dye displacement fluorescence; actives 1.3% (n = 370,000); inhibition, % at 3 µM;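 active = inhibition above the plate cutoff, the mean of all test compounds on that plate plus 3 SD, cut at about 35% in these data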;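 note: higher means more dye released from RNA so lower well fluorescence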
HCV core dimer = HCV core protein dimerization inhibition | TR-FRET GST/Flag-core106 dimerization, 1536-well | inhibition, % at 5 µM | actives 0.33% (n = 300,000) | AID 1899;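 active = inhibition above the mean of all tested compounds plus 3 SD, set per screening campaign, cut at about 45% in these data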
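Test system: GST/Flag-tagged HCV core106 proteins; Medium: KF-containing HEPES buffer, pH 7.45, DTT, CHAPS, BSA; Times: compound-protein-antibody incubation 4 h at 22.5 °C; Detection: TR-FRET 671 and 617 nm emission; Benchmarks: wells lacking GST-core106 and wells with excess unlabelled core106.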
rCAG bind conf = r(CAG) RNA repeat binding, confirmation; AID 652065; TO-PRO-1 dye displacement fluorescence; shares compounds with rCAG RNA binder; actives 70% (n = 4,300); inhibition, % at 3 µM;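 active = inhibition above a per-plate cutoff, the mean inhibition of sample wells plus 3 SD, cut at about 35% in these data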;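 note: loss of TO-PRO-1 fluorescence as compound displaces dye from 1x1 AA loop RNA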
DNA CAG counter = counter-screen for rCAG RNA binders: DNA CAG dye complex inhibitors; shares compounds with rCAG RNA binder; d(CAG) DNA oligo TO-PRO-1 dye displacement, fluorescence; inhibition, % at 3 µM; actives 94% (n = 4,300);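 active = inhibition above its plate's cutoff, the mean test-well inhibition plus 3 SD, cut at about 4.8% in these data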;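 note: hits displace the dye from DNA and so lower well fluorescence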
DNA CAG DR = counter-screen for rCAG binders: inhibitors of DNA CAG TO-PRO-1 complex. shares compounds with rCAG RNA binder. DNA CAG/GTC duplex TO-PRO-1 dye displacement fluorescence. IC50, µM. actives 20% (n = 250); in the data active = IC50 below about 10 µM
Each line names hits and unclear results; the compound was inactive in the other large screens (follow-up assays come after a bar, where shown).

Cc1cccc(C)c1-n1cccc1/C=C1\SC(=S)N(c2cccc(C(=O)O)c2)C1=O	rCAG RNA binder 84 | rCAG bind conf 78 | DNA CAG counter 41
COc1cc(OC)cc(C(=O)Nc2ccc(S(=O)(=O)Nc3cnc4ccccc4n3)cc2)c1	rCAG RNA binder 64.1 | rCAG bind conf 58.7 | DNA CAG counter 15.2
C[C@@H]1CN([C@@H](C)CO)C(=O)CCCn2cc(nn2)CO[C@H]1CN(C)C(=O)CCC(F)(F)F	none (no result: ABHD5 PLIN5 PPI, NadD block, HCV core dimer)
CCc1nnc(NS(=O)(=O)c2ccc(NC(=O)COc3ccc4ccccc4c3)cc2)s1	none
CCOC(=O)N1CCN(C(=O)C[C@H]2C[C@@]3(C(=O)OC)C(=C[C@H](C(C)C)O[C@@H]3C3CC3)N(Cc3ccco3)C2=O)CC1	none (no result: ABHD5 PLIN5 PPI, NadD block, HCV core dimer)
Oc1ccc(C=NN=C2c3ccccc3-c3ccccc32)c(O)c1	rCAG RNA binder 49 (no result: HCV core dimer) | rCAG bind conf 49 | DNA CAG counter 32
Cc1ccc(CN2[C@@H](Cc3ccccc3)C(=O)CS2(=O)=O)cc1	rCAG RNA binder 41 (no result: HCV core dimer) | rCAG bind conf inactive | DNA CAG counter 9.1
O=C(CCc1ccc(S(=O)(=O)N2CCOCC2)cc1)N/N=C/c1ccc(O)c(O)c1O	rCAG RNA binder 40 | rCAG bind conf 46 | DNA CAG counter 16
CCOC(=O)c1sc(Nc2ccc(OCC)cc2)nc1C	none
COc1cc([N+](=O)[O-])cc(/C=C2/SC(=S)N(Cc3ccccc3)C2=O)c1O	rCAG RNA binder 78.8 | rCAG bind conf 95.0 | DNA CAG counter 84.7
C=CCn1c(COc2ccc(Cl)cc2)nnc1SCC(=O)c1ccccc1	none (no result: ABHD5 PLIN5 PPI, NadD block, HCV core dimer)
CCOC(=O)C1=C(C)N=c2s/c(=C/c3ccc(OCC(=O)O)cc3)c(=O)n2C1c1cc(OC)c(OC)c(OC)c1 (configuration not stated)	rCAG RNA binder 41.8 | rCAG bind conf 73.6 | DNA CAG counter 37.1
CC1(c2nc3ccccc3[nH]2)c2ccccc2C(=O)N1Cc1ccccc1 (configuration not stated)	none (no result: HCV core dimer)
C=CCOc1ccc(/C=C2\C(=N)N3N=C(S(=O)(=O)CC)SC3=NC2=O)cc1OC	rCAG RNA binder 36 | rCAG bind conf 82 | DNA CAG counter 42
Cc1cccc(C(=O)NNC(=O)c2cc3cc4ccccc4nc3s2)c1	none
CCc1c(-c2cccc(Br)c2)ncn1CCc1ccccc1OC	none (no result: ABHD5 PLIN5 PPI, NadD block, HCV core dimer)
Cc1c(C(=O)NNC(=S)Nc2cccc(Cl)c2)nnn1-c1ccccc1	rCAG RNA binder 45.4 | rCAG bind conf 44.1 | DNA CAG counter 13.9
Cc1cc(/C=C2\SC(=S)NC2=O)c(C)n1-c1ccccc1	rCAG RNA binder 48 | rCAG bind conf 36 | DNA CAG counter 16
CCS(=O)(=O)C1=NN2C(=N)/C(=C\c3ccc(OC(=O)c4ccco4)c(OC)c3)C(=O)N=C2S1	rCAG RNA binder 52 | rCAG bind conf 80 | DNA CAG counter 47
CCOC(=O)C1=NOC(C(=O)Nc2nccs2)(C(=O)C2CC2)C1 (configuration not stated)	none (no result: ABHD5 PLIN5 PPI, NadD block, HCV core dimer)
Cc1ccc2c(c1)C1CS(=O)(=O)N(CC(C)C)CN1C2 (configuration not stated)	none (no result: ABHD5 PLIN5 PPI, NadD block, HCV core dimer)
Cc1[nH]n(-c2ncc(-c3ccccc3)s2)c(=O)c1C(c1ccc(Br)cc1)C(C#N)C#N (configuration not stated)	rCAG RNA binder 57 | rCAG bind conf 80 | DNA CAG counter 50
O=S(=O)(O)c1cccc(N=Nc2c(O)ccc3ccccc23)c1	rCAG RNA binder 38 | rCAG bind conf 36 | DNA CAG counter 9.7
Cn1c(Cc2cccs2)nnc1SCC(=O)Nc1ccc2c(c1)OCO2	none (no result: ABHD5 PLIN5 PPI, NadD block, HCV core dimer)
Nc1c(-c2ccc(C(F)(F)F)cc2)nc2ncccn12	none (no result: NadD block, HCV core dimer)
Cc1ccc(C)c(/C=C(\C(=O)O)c2ccc(S(=O)(=O)N3CCCCC3)s2)c1	rCAG RNA binder 47, HCV core dimer 57 | rCAG bind conf 45 | DNA CAG counter 19
COc1cc(/C=N/NC(=O)c2nc(-c3ccccc3)n(-c3ccccc3)n2)ccc1O	none
C[C@H]1CN([C@@H](C)CO)C(=O)CCCn2cc(nn2)CO[C@@H]1CN(C)S(=O)(=O)c1ccccc1F	none (no result: ABHD5 PLIN5 PPI, NadD block, HCV core dimer)
COCC(C)NC(=O)CCS(=O)(=O)c1nc(-c2ccc(OC)cc2)cc(C(F)(F)F)n1 (configuration not stated)	none
O=C(CCCN1C(=O)/C(=C\c2cccs2)SC1=S)Nc1ccc(O)cc1	none
Cn1ccc2c(-c3ccc(CO)cc3)cc3c(c21)C1CCC3C1 (configuration not stated)	none (no result: HCV core dimer)
CC(/C=C1\SC(=S)N(NC(=O)c2cccc(O)c2)C1=O)=C\c1ccccc1	rCAG RNA binder 40 | rCAG bind conf inactive | DNA CAG counter 12
Cc1ccc(C)c(NC(=O)CSc2nc(N)c(NC(=O)c3cccs3)c(=O)[nH]2)c1	none (no result: HCV core dimer)
O=C(Cc1cccc2ccccc12)Nc1nc(-c2cccc([N+](=O)[O-])c2)cs1	none
COc1ccc(CN(C)S(=O)(=O)c2nnc(NC(=O)c3cccc(OC)c3)s2)cc1	rCAG RNA binder 67 | rCAG bind conf 58 | DNA CAG counter 23
CCOc1nc2ccccc2nc1NS(=O)(=O)c1ccc(Cl)cc1	rCAG RNA binder 40.2 | rCAG bind conf inactive | DNA CAG counter 4.6
S=c1[nH]nc(-c2cc(-c3ccccc3)n[nH]2)n1N=Cc1cccc(OCc2ccccc2)c1	rCAG RNA binder 76.8 (no result: ABHD5 PLIN5 PPI, NadD block, HCV core dimer) | rCAG bind conf 63.3 | DNA CAG counter 31.8
Cc1cccnc1C(NC(=O)C1CCN(Cc2ccc(Oc3ccccc3)cc2)CC1)c1ccc(F)cc1 (configuration not stated)	none (no result: HCV core dimer)
COc1ccc(NC(=O)N(C)[C@H]2C[C@H]3c4[nH]c5c(-c6cccc(C)c6)cccc5c4CCN3C(=O)[C@H]2[C@H](C)O)cc1	none (no result: ABHD5 PLIN5 PPI, NadD block, HCV core dimer)
COc1cc(/C=C2/C(=O)NN(c3ccc(Cl)cc3)C2=O)cc(OC)c1O	rCAG RNA binder 37 | rCAG bind conf inactive | DNA CAG counter 4.5
COc1cccc(/C=C(/C#N)c2ccc(F)cc2)c1OCc1cccc(C(=O)O)c1	rCAG RNA binder 51.1 | rCAG bind conf 49.4 | DNA CAG counter 15.1
COc1ccc(Br)cc1/C=C(\C(=O)O)c1ccc(S(=O)(=O)N2CCCCC2)s1	rCAG RNA binder 70 (no result: HCV core dimer) | rCAG bind conf 74 | DNA CAG counter 37
Cc1cc(C(=O)CN2c3cccc4cccc(c34)S2(=O)=O)c(C)n1C	rCAG RNA binder 37.9 (no result: HCV core dimer) | rCAG bind conf inactive | DNA CAG counter 8.6
CCC(c1c[nH]c2ccccc12)c1cn(C)c2ccccc12 (configuration not stated)	none (no result: ABHD5 PLIN5 PPI, NadD block, HCV core dimer)
COC(=O)c1sc(NC(=O)c2ccc(Cn3cc(Cl)cn3)o2)c(C#N)c1C	rCAG RNA binder 48.3 | rCAG bind conf 41.9 | DNA CAG counter 12.7
CCc1c(C)sc(NC(=O)c2cc(-c3ccco3)on2)c1C#N	rCAG RNA binder 40 | rCAG bind conf inactive | DNA CAG counter 6.5
CCOc1ccc2nc(SCc3ccc(CC(=O)O)cc3)c(C#N)cc2c1	rCAG RNA binder 60 | rCAG bind conf 55 | DNA CAG counter 20

From PubChem BioAssay
